Results on 1 compound are retold here after ChEMBL document CHEMBL1240482, “Synthesis and antiproliferative evaluation of certain indeno[1,2-c]quinoline derivatives. Part 2” (J Med Chem, 2010).

The source made the active and inactive calls. The rule behind the calls is not given here.

One data set is filed under the species Homo sapiens. Kind of data set: Inhibition of human topoisomerase 2 assessed as decrease in pBR322 mobility on agarose gel at 10 uM by electrophoresis. In a few lines: (§1)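 Enzyme preincubated with compound before DNA addition; reaction run 30 min at 37 °C and stopped with SDS. Products resolved on 1% agarose, stained with ethidium bromide, quantified by densitometry.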

The nature of data set [1]: Cytotoxicity against human SKHep cells after 48 hrs by MTT assay. Type of data set: functional. In a few lines: (§2)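 Cells grown in DMEM with 10% FBS at 37 °C and 5% CO2, seeded at 5 × 10^3 per well and allowed 24 h before drug. Serial dilutions from DMSO stocks applied for 48 h. MTT (2 mg/mL in PBS) added for 2 h, formazan dissolved in DMSO, absorbance read at 570 nm. GI50 interpolated by linear regression from at least three points in the 20-80% range; three independent experiments.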
(Tetrazolium assays rely on reduction of a dye to a coloured formazan, in cell work by metabolically active cells.)

Data set [2] relates to Mus musculus. Nature of the data set: Toxicity to BALB/c mouse assessed as change in body weight at 20 mg/kg, iv. Type of data set: organism-based. Further details: dose 20 mg/kg, route intravenous. Particulars: in vivo. In a few lines:
(§3)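 BALB/c mice, 3 per group, randomized by body weight (stratified). Dosed iv via tail vein at 10, 20 or 40 mg/kg in PEG 400/ethanol/water (20/20/60), once every 3 days for 2 weeks; solvent controls. Weighed throughout. After a 24 h fast, heart blood was drawn under ether; GOT, GPT, BUN and creatinine were measured on an analyzer. Liver and kidney taken for H&E.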

Data set [3] in a line: Cell cycle arrest in human BT-483 cells assessed as accumulation at sub-G1 phase at 1 uM after 24 hrs by flow cytometry. Type of data set: functional, cell-based. In outline: (§4)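 BT483 cells exposed to 0, 1, 3 or 10 μM for 24 h, then stained with propidium iodide and analysed for DNA content by flow cytometry. The subdiploid (sub-G1) peak, expressed as a percentage of the whole population, is scored as apoptotic.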
In general terms: In flow cytometry, cells or beads pass a laser one at a time.

Data set [4] relates to SAS. Nature of the data set: Selectivity index, ratio of IC50 for human Detroit 551 cells to IC50 for human SAS cells. It counts as functional.
Data set [5] has as its system SAS. Kind of data set: Cytotoxicity against human SAS cells after 48 hrs by MTT assay. Type of data set: functional. In outline:
as §2

Data set [6] can be described thus: Volume of distribution at steady state in CD1 mouse at 2 mg/ kg, iv. Type of data set: ADME, organism-based. More on the design: dose 2 mg/ kg, route intravenous. Particulars: in vivo, read-out: Vdss. In a few lines:
(§5)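 Fasted male CD-1 (Crl.) mice, 22-24 g; single tail-vein bolus of 2.0 mg/kg in PEG400/ethanol/water (30/5/65), 10 mL/kg. Cardiac-puncture blood into K-EDTA at 0-27 h, three mice per time point; plasma analysed by LC-MS/MS after acetonitrile precipitation. Parameters calculated from mean plasma concentrations.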

A short description of data set [7]: Cell cycle arrest in human BT-483 cells assessed as accumulation at sub-G1 phase at 10 uM after 24 hrs by flow cytometry. It counts as functional, cell-based. In a few lines: as §4
Data set [8] in a line: AUC (0 to infinity) in CD1 mouse at 20 mg/ kg, po. Type of data set: ADME, organism-based. More on the design: time infinity, dose 20 mg/ kg, route oral. Particulars: plasma. In outline:
(§6)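 Male CD-1 (Crl.) mice, 22-24 g, fasted 4 h before dosing; single oral gavage of 20 mg/kg as a suspension in 0.5% methylcellulose/water, 10 mL/kg. Cardiac-puncture plasma (K-EDTA) taken predose to 27 h, three mice per time point; LC-MS/MS quantification.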

Data set [9] has as its system Mus musculus. Kind of data set: Toxicity to BALB/c mouse assessed as change in glutamic oxalacetic transaminase at 20 mg/kg, iv. Type of data set: organism-based. Further details: dose 20 mg/kg, route intravenous. Particulars: in vivo. In a few lines: as §3
The test system of another data set is HeLa. Nature of the data set: Selectivity index, ratio of IC50 for human Detroit 551 cells to IC50 for human HeLa cells. Type of data set: functional.
Data set [10] can be described thus: Apparent volume of distribution in CD1 mouse at 2 mg/ kg, iv. It counts as ADME, organism-based. Particulars: in vivo, read-out: Vz. Further details: dose 2 mg/ kg, route intravenous. In a few lines:
as §5

Data set [11] is described as follows: Mean retention time in CD1 mouse at 2 mg/ kg, iv. It counts as ADME, organism-based. Further details: dose 2 mg/ kg, route intravenous. Particulars: in vivo. In outline:
as §5

The subject of another data set is Detroit 551. Nature of the data set: Selectivity index, ratio of IC50 for human Detroit 551 cells to IC50 for human PC3 cells. It counts as functional.
A short description of data set [12]: Inhibition of human topoisomerase 2 assessed as decrease in pBR322 mobility on agarose gel by electrophoresis. In outline: as §1
Data set [13] deals with Mus musculus. Kind of data set: Toxicity to BALB/c mouse assessed as change in blood urea nitrogen at 20 mg/kg, iv. Type of data set: organism-based. Further details: dose 20 mg/kg, route intravenous. Particulars: in vivo. In outline: as §3
For the next data set, the system named is Nucleic Acid. Kind of data set: Binding affinity to pBR322. It counts as nucleic-acid assay. Particulars: Escherichia coli.
The next data set concerns A549. Kind of data set: Cytotoxicity against human A549 cells after 48 hrs by MTT assay. It counts as functional. Particulars: A549, 48 h. In outline:
as §2

The next data set has as its target T1, DNA topoisomerase 1 (Homo sapiens, UniProt P11387).
T1 sequence (P11387 whole entry): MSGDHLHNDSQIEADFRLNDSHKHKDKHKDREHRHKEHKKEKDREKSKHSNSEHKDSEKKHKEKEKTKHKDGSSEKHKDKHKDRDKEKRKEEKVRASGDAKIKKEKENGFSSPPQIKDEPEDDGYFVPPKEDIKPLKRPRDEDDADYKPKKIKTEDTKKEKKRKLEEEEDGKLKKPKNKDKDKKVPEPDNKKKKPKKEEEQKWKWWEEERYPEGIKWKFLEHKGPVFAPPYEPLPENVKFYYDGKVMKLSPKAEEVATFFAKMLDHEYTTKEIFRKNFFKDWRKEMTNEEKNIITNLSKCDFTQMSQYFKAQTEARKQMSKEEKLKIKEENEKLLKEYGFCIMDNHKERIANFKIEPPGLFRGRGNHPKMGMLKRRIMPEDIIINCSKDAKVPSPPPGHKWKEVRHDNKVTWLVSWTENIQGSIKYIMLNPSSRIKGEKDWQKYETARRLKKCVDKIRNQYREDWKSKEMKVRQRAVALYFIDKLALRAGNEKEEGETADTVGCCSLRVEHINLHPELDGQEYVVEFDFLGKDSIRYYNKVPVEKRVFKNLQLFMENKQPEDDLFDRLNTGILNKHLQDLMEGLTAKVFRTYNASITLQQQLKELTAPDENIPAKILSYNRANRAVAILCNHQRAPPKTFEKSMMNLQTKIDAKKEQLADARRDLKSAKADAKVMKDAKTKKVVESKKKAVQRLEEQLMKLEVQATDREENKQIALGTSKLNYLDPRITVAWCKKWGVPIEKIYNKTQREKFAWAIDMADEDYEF
Nature of the data set: Inhibition of human topoisomerase 1 assessed as decrease in pBR322 mobility on agarose gel by electrophoresis. In a few lines:
as §1

A short description of data set [14]: Clearance in CD1 mouse at 2 mg/ kg, iv. It counts as ADME, organism-based. Further details: dose 2 mg/ kg, route intravenous. Particulars: in vivo. In outline: as §5
Data set [15] deals with Mus musculus. Nature of the data set: Toxicity to BALB/c mouse assessed as survival rate at 20 mg/kg, iv. Type of data set: organism-based. More on the design: dose 20 mg/kg, route intravenous. Particulars: in vivo. In a few lines: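 Balb/C athymic nude mice (6-8 weeks, ~20 g) bearing subcutaneous BT483 breast xenografts (0.5 × 10^6 cells). Treatment began at ~500 mm3 tumour volume: cosolvent formulation diluted in 5% dextrose, iv at 10 or 20 mg/kg once daily for 14 days; controls received vehicle. 3 animals per group. Survival was assessed by Kaplan-Meier analysis at study end, p < 0.05.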

In another data set the test system is BT-483. Nature of the data set: Antitumor activity against human BT-483 cells xenografted in BALB/c athymic mouse assessed as reduction in tumor size at 10 to 20 mg/kg, iv. Type of data set: functional, organism-based. In a few lines: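 Balb/C athymic nude mice, 6-8 weeks, about 20 g, given subcutaneous BT483 breast cancer cells. Once tumours averaged about 500 mm3, dosed iv at 10 or 20 mg/kg once daily for 14 days, in a cosolvent formulation diluted in 5% dextrose; vehicle controls; three animals per group. Caliper volume taken as width × length × height.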

A short description of data set [16]: Cmax in CD1 mouse at 20 mg/ kg, po. Further details: dose 20 mg/ kg, route oral. It counts as ADME, organism-based. Particulars: in vivo. In outline: as §6

A word on the inhibition: it is the share of the control response that was lost under treatment. By GI50 is commonly meant the concentration giving 50% growth inhibition. A high value points to lower sensitivity of the cells. For orientation: AUC(0-inf) means the area under the concentration-time curve extrapolated to infinity. Read a high AUC(0-inf) as high exposure. What is called MRT is a mean duration of stay, worked out from the concentration-time curve. Usually IC50 stands for the concentration that inhibits the measured activity by half. The term clearance denotes the rate of elimination divided by the concentration. Low readings indicate a low capacity for elimination, high ones a high capacity for elimination. As a reminder, the Cmax is the highest concentration seen after dosing.

Regarding `COc1ccc2c(c1)/C(=N\OCCN1CCCC1)c1c-2c(O)nc2ccccc12`, in the data set listed under Homo sapiens, the inhibition was 60%. For the same compound, the GI50 in data set [1] is 1.24 µM; with SAS [5], 0.84 µM; with A549, 0.89 µM. Further, the Activity entry in the data set with Mus musculus [2] is “Non-toxic”; in data set [3], 43%; in data set [7], 88%; in the data set with Mus musculus [9] it was “Non-toxic”; in the data set with Mus musculus [13], “Non-toxic”; in the data set with Mus musculus [15], “Non-toxic”. In addition, the RatioGI50 is 14.81 in the data set with SAS [4], 54.09 with HeLa and 6.8 in the data set with Detroit 551. In addition, the figures for the Vd in [6] and in data set [10] were 12.3 L/kg and 25.5 L/kg, respectively. The same compound showed an area under the curve AUC(0-inf) in data set [8] of 0.187 µg·h/mL. Besides, the MRT in [11] worked out at 1.1 h. Besides, the IC50 in data set [12] worked out at 8.26 µM; at DNA topoisomerase 1, 3.76 µM. Besides, the result in the data set with Nucleic Acid and with BT-483 was Active. In data set [14], this compound had a clearance of 11.6 L/h/kg. Moreover, the Cmax in [16] came to 0.063 µg/mL.
